In ChEMBL document CHEMBL2396553, “C3'-endo-puckered pyrrolidine containing PNA has favorable geometry for RNA binding: novel ethano locked PNA (ethano-PNA)” (Bioorg Med Chem, 2013):
Active and inactive are the calls of the source. No cut-off for these calls is given here.

Tests used:
Nucleic Acid [1] = assay: Binding affinity to 5'-UGGAGUGUGACAAUGGUG RNA (unknown origin) assessed as melting temperature at 100 mM by UV-thermal denaturation assay; format: nucleic-acid assay; details: 100 mM NaCl
How it was run: (§1)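 Each strand 1 µM (concentrations from nucleobase molar extinction coefficients) in 10 mM sodium phosphate pH 7.0 with 10 or 100 mM NaCl. Annealed 90 °C for 5 min, slow-cooled to room temperature then 0 °C. Absorbance at 260 nm followed from 10 to 85 °C at 0.5 °C/min. Tm taken from first-derivative curves. At least three runs, accurate within 0.3 °C.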

Nucleic Acid [2] = assay: Binding affinity to 5'-TGGAGTGTGACAATGGTG cDNA (unknown origin) assessed as melting temperature at 10 mM by UV-thermal denaturation assay; format: nucleic-acid assay; details: 10 mM NaCl; how it was run: as §1
Nucleic Acid [3] = assay: Binding affinity to 5'-UGGAGUGUGACAAUGGUG RNA (unknown origin) assessed as melting temperature at 10 mM by UV-thermal denaturation assay; format: nucleic-acid assay; details: 10 mM NaCl; how it was run: as §1
[4] = Binding affinity to 5'-UGGAGUGUGACAAUGGUG RNA (unknown origin) at 1 uM by circular dichroism analysis
How it was run: (§2)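 CD spectra of 1 µM complexes in 10 mM sodium phosphate pH 7.0 with 10 mM NaCl, annealed 90 °C for 5 min and slow-cooled to room temperature. Recorded at room temperature from 320 to 210 nm at 100 nm/min in a 1 cm path cuvette. At least 8 scans averaged.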

[5] = Binding affinity to 5'-TGGAGTGTGACAATGGTG cDNA (unknown origin) at 1 uM by circular dichroism analysis; how it was run: as §2
Nucleic Acid [6] = assay: Binding affinity to 5'-UGGAGUGAGACAAUGGUG mismatch RNA (unknown origin) assessed as melting temperature at 100 mM by UV-thermal denaturation assay; format: nucleic-acid assay; details: 100 mM NaCl; how it was run: as §1
Nucleic Acid [7] = assay: Binding affinity to 5'-TGGAGTGTGACAATGGTG cDNA (unknown origin) assessed as melting temperature at 100 mM by UV-thermal denaturation assay; format: nucleic-acid assay; details: 100 mM NaCl; how it was run: as §1
Nucleic Acid [8] = assay: Binding affinity to 5'-UGGAGUGAGACAAUGGUG mismatch RNA (unknown origin) assessed as melting temperature at 10 mM by UV-thermal denaturation assay; format: nucleic-acid assay; details: 10 mM NaCl; how it was run: as §1

Row | Compound | Tm (Nucleic Acid [1]) [°C] | Tm (Nucleic Acid [2]) [°C] | Tm (Nucleic Acid [3]) [°C] | Activity [4] | Activity [5] | Tm (Nucleic Acid [6]) [°C] | Tm (Nucleic Acid [7]) [°C] | Tm (Nucleic Acid [8]) [°C]
1 | Cc1cn(CC(=O)N(CCNC(=O)CN(CCNC(=O)CN(CCN)C(=O)Cn2ccc(N)nc2=O)C(=O)Cn2cnc3c(N)ncnc32)CC(=O)NCCN(CC(=O)NCCN(CC(=O)N2C[C@@H](N(CC(=O)NCCN(CC(=O)NCCN(CC(=O)NCCN(CC(=O)NCCN(CC(=O)NCCN(CC(=O)NCCN(CC(=O)N[C@@H](CCCCN)C(N)=O)C(=O)Cn3cc(C)c(=O)[nH]c3=O)C(=O)Cn3ccc(N)nc3=O)C(=O)Cn3cnc4c(N)ncnc43)C(=O)Cn3ccc(N)nc3=O)C(=O)Cn3cnc4c(N)ncnc43)C(=O)Cn3ccc(N)nc3=O)C(=O)Cn3cc(C)c(=O)[nH]c3=O)C[C@H]2CN)C(=O)Cn2cnc3c(=O)[nH]c(N)nc32)C(=O)Cn2cc(C)c(=O)[nH]c2=O)c(=O)[nH]c1=O | 57.2 | 51.8 | 60.4 | Active | Active | 44.7 | 46.6 | 46.7
2 | Cc1cn(CC(=O)N(CCNC(=O)CN(CCNC(=O)CN(CCNC(=O)CN(C(=O)Cn2cc(C)c(=O)[nH]c2=O)[C@H]2C[C@@H](CN)N(C(=O)CN(CCNC(=O)CN(CCN)C(=O)Cn3ccc(N)nc3=O)C(=O)Cn3cnc4c(N)ncnc43)C2)C(=O)Cn2cc(C)c(=O)[nH]c2=O)C(=O)Cn2cnc3c(=O)[nH]c(N)nc32)CC(=O)NCCN(CC(=O)NCCN(CC(=O)NCCN(CC(=O)NCCN(CC(=O)NCCN(CC(=O)NCCN(CC(=O)N[C@@H](CCCCN)C(N)=O)C(=O)Cn2cc(C)c(=O)[nH]c2=O)C(=O)Cn2ccc(N)nc2=O)C(=O)Cn2cnc3c(N)ncnc32)C(=O)Cn2ccc(N)nc2=O)C(=O)Cn2cnc3c(N)ncnc32)C(=O)Cn2ccc(N)nc2=O)c(=O)[nH]c1=O | 60.1 | 57.1 | 66.3 | Active | Active | 45.7 | 53.8 | 51.8
3 | Cc1cn(CC(=O)N(CCNC(=O)CN(CCNC(=O)CN(CCNC(=O)CN(C(=O)Cn2cc(C)c(=O)[nH]c2=O)[C@H]2C[C@@H](CNC(=N)N)N(C(=O)CN(CCNC(=O)CN(CCN)C(=O)Cn3ccc(N)nc3=O)C(=O)Cn3cnc4c(N)ncnc43)C2)C(=O)Cn2cc(C)c(=O)[nH]c2=O)C(=O)Cn2cnc3c(=O)[nH]c(N)nc32)CC(=O)NCCN(CC(=O)NCCN(CC(=O)NCCN(CC(=O)NCCN(CC(=O)NCCN(CC(=O)NCCN(CC(=O)N[C@@H](CCCCN)C(N)=O)C(=O)Cn2cc(C)c(=O)[nH]c2=O)C(=O)Cn2ccc(N)nc2=O)C(=O)Cn2cnc3c(N)ncnc32)C(=O)Cn2ccc(N)nc2=O)C(=O)Cn2cnc3c(N)ncnc32)C(=O)Cn2ccc(N)nc2=O)c(=O)[nH]c1=O | 60.7 | 60.6 | 68.1 | Active | Active | 46.8 | 56.3 | 53.6
4 | Cc1cn(CC(=O)N(CCNC(=O)CN(CCNC(=O)CN(CCN)C(=O)Cn2ccc(N)nc2=O)C(=O)Cn2cnc3c(N)ncnc32)CC(=O)NCCN(CC(=O)NCCN(CC(=O)N2CC[C@H](N(CC(=O)NCCN(CC(=O)NCCN(CC(=O)NCCN(CC(=O)NCCN(CC(=O)NCCN(CC(=O)NCCN(CC(=O)N[C@@H](CCCCN)C(N)=O)C(=O)Cn3cc(C)c(=O)[nH]c3=O)C(=O)Cn3ccc(N)nc3=O)C(=O)Cn3cnc4c(N)ncnc43)C(=O)Cn3ccc(N)nc3=O)C(=O)Cn3cnc4c(N)ncnc43)C(=O)Cn3ccc(N)nc3=O)C(=O)Cn3cc(C)c(=O)[nH]c3=O)C2)C(=O)Cn2cnc3c(=O)[nH]c(N)nc32)C(=O)Cn2cc(C)c(=O)[nH]c2=O)c(=O)[nH]c1=O | 52.3 | 49.7 | 59.4 | Active | Active | 42.2 | 46.2 | 45.4
5 | Cc1cn(CC(=O)N(CCNC(=O)CN(CCNC(=O)CN(CCNC(=O)CN(C(=O)Cn2cc(C)c(=O)[nH]c2=O)[C@H]2CCN(C(=O)CN(CCNC(=O)CN(CCN)C(=O)Cn3ccc(N)nc3=O)C(=O)Cn3cnc4c(N)ncnc43)C2)C(=O)Cn2cc(C)c(=O)[nH]c2=O)C(=O)Cn2cnc3c(=O)[nH]c(N)nc32)CC(=O)NCCN(CC(=O)NCCN(CC(=O)NCCN(CC(=O)NCCN(CC(=O)NCCN(CC(=O)NCCN(CC(=O)N[C@@H](CCCCN)C(N)=O)C(=O)Cn2cc(C)c(=O)[nH]c2=O)C(=O)Cn2ccc(N)nc2=O)C(=O)Cn2cnc3c(N)ncnc32)C(=O)Cn2ccc(N)nc2=O)C(=O)Cn2cnc3c(N)ncnc32)C(=O)Cn2ccc(N)nc2=O)c(=O)[nH]c1=O | 59.9 | 55.8 | 65.5 | Active | Active | 43.3 | 50 | 50.8

Continued, values first:

Row | Tm (Nucleic Acid [1]) [°C] | Tm (Nucleic Acid [2]) [°C] | Tm (Nucleic Acid [3]) [°C] | Activity [4] | Activity [5] | Tm (Nucleic Acid [6]) [°C] | Tm (Nucleic Acid [7]) [°C] | Tm (Nucleic Acid [8]) [°C] | Compound
6 | 59.4 | 53.7 | 62.7 | Active | Active | 46.3 | 48.8 | 47.1 | Cc1cn(CC(=O)N(CCNC(=O)CN(CCNC(=O)CN(CCN)C(=O)Cn2ccc(N)nc2=O)C(=O)Cn2cnc3c(N)ncnc32)CC(=O)NCCN(CC(=O)NCCN(CC(=O)N2C[C@@H](N(CC(=O)NCCN(CC(=O)NCCN(CC(=O)NCCN(CC(=O)NCCN(CC(=O)NCCN(CC(=O)NCCN(CC(=O)N[C@@H](CCCCN)C(N)=O)C(=O)Cn3cc(C)c(=O)[nH]c3=O)C(=O)Cn3ccc(N)nc3=O)C(=O)Cn3cnc4c(N)ncnc43)C(=O)Cn3ccc(N)nc3=O)C(=O)Cn3cnc4c(N)ncnc43)C(=O)Cn3ccc(N)nc3=O)C(=O)Cn3cc(C)c(=O)[nH]c3=O)C[C@H]2CNC(=N)N)C(=O)Cn2cnc3c(=O)[nH]c(N)nc32)C(=O)Cn2cc(C)c(=O)[nH]c2=O)c(=O)[nH]c1=O
7 | 63.7 | 64.6 | 66.1 | Active | Active | 53 | 60.1 | 55.1 | Cc1cn(CC(=O)N(CCNC(=O)CN(CCNC(=O)CN(CCNC(=O)CN(CCNC(=O)CN(CCNC(=O)CN(CCN)C(=O)Cn2ccc(N)nc2=O)C(=O)Cn2cnc3c(N)ncnc32)C(=O)Cn2cc(C)c(=O)[nH]c2=O)C(=O)Cn2cc(C)c(=O)[nH]c2=O)C(=O)Cn2cnc3c(=O)[nH]c(N)nc32)CC(=O)NCCN(CC(=O)NCCN(CC(=O)NCCN(CC(=O)NCCN(CC(=O)NCCN(CC(=O)NCCN(CC(=O)N[C@@H](CCCCN)C(N)=O)C(=O)Cn2cc(C)c(=O)[nH]c2=O)C(=O)Cn2ccc(N)nc2=O)C(=O)Cn2cnc3c(N)ncnc32)C(=O)Cn2ccc(N)nc2=O)C(=O)Cn2cnc3c(N)ncnc32)C(=O)Cn2ccc(N)nc2=O)c(=O)[nH]c1=O
